Results taken from ChEMBL document CHEMBL5329146, “Thiourea derivatives containing 4-arylthiazoles and d-glucose moiety: design, synthesis, antimicrobial activity evaluation, and molecular docking/dynamics simulations” (RSC Med Chem, 2023).
pIC50: −log10 of the molar value. In brackets after ≈: the same amount, converted by molar mass.

Assays:
[1] = system: Staphylococcus aureus; experiment: Antibacterial activity against Staphylococcus aureus assessed as inhibition of visible bacterial growth incubated for 18 to 20 hrs by microbroth dilution method; type: functional; details: time 18-20 hrs
Method in brief: (§1)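 Inoculum was a 4–6 h broth culture adjusted to 0.5 McFarland turbidity and diluted to a final 5 × 10^5 CFU mL−1. Plates were incubated at 35 °C for 18–20 h. MIC was the lowest concentration giving complete inhibition of visible growth. Run three times.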

[2] = system: Aspergillus flavus; experiment: Antifungal activity against Aspergillus flavus assessed as inhibition of fungal growth incubated for 72 hrs by agar dilution method; type: functional
Method in brief: (§2)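 Agar dilution on Sabouraud dextrose agar, with compound solutions at 400 down to 0.78 μg mL−1 (twofold series). Fungal suspensions containing […] were applied to agar plates serially diluted with test compound. Plates were incubated at 35 °C, and MIC was read after 72 h. Experiments were performed three times.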

[3] = system: Staphylococcus epidermidis; experiment: Antibacterial activity against Staphylococcus epidermidis assessed as inhibition of visible bacterial growth incubated for 18 to 20 hrs by microbroth dilution method; type: functional; details: time 18-20 hrs; method in brief: as §1
[4] = system: Aspergillus niger; experiment: Antifungal activity against Aspergillus niger assessed as inhibition of fungal growth incubated for 72 hrs by agar dilution method; type: functional; method in brief: as §2
[5] = system: Pseudomonas aeruginosa; experiment: Antibacterial activity against Pseudomonas aeruginosa assessed as inhibition of visible bacterial growth incubated for 18 to 20 hrs by microbroth dilution method; type: functional; details: time 18-20 hrs; method in brief: as §1
[6] = system: Salmonella typhimurium; experiment: Antibacterial activity against Salmonella typhimurium assessed as inhibition of visible bacterial growth incubated for 18 to 20 hrs by microbroth dilution method; type: functional, Salmonella enterica subsp. enterica serovar Typhimurium; details: Salmonella enterica; time 18-20 hrs; method in brief: as §1
[7] = system: Streptococcus pneumoniae; experiment: Antibacterial activity against Streptococcus pneumoniae assessed as inhibition of visible bacterial growth incubated for 18 to 20 hrs by microbroth dilution method; type: functional; details: time 18-20 hrs
[8] = system: Candida albicans; experiment: Antifungal activity against Candida albicans assessed as inhibition of fungal growth incubated for 72 hrs by agar dilution method; type: functional; method in brief: as §2
[9] = system: Fusarium oxysporum; experiment: Antifungal activity against Fusarium oxysporum assessed as inhibition of fungal growth incubated for 72 hrs by agar dilution method; type: functional; method in brief: as §2
[10] = system: Bacillus subtilis; experiment: Antibacterial activity against Bacillus subtilis assessed as inhibition of visible bacterial growth incubated for 18 to 20 hrs by microbroth dilution method; type: functional; details: time 18-20 hrs; method in brief: as §1
[11] = system: Escherichia coli; experiment: Antibacterial activity against Escherichia coli assessed as inhibition of visible bacterial growth incubated for 18 to 20 hrs by microbroth dilution method; type: functional; details: time 18-20 hrs; method in brief: as §1
[12] = system: Klebsiella pneumoniae; experiment: Antibacterial activity against Klebsiella pneumoniae assessed as inhibition of visible bacterial growth incubated for 18 to 20 hrs by microbroth dilution method; type: functional; details: time 18-20 hrs; method in brief: as §1
[13] = system: Saccharomyces cerevisiae; experiment: Antifungal activity against Saccharomyces cerevisiae assessed as inhibition of fungal growth incubated for 72 hrs by agar dilution method; type: functional; method in brief: as §2
[14] = system: Clostridioides difficile; experiment: Antibacterial activity against Clostridium difficile assessed as inhibition of visible bacterial growth incubated for 18 to 20 hrs by microbroth dilution method; type: functional; details: time 18-20 hrs
[15] = target: Topoisomerase IV (Staphylococcus aureus, UniProt P0C1S7+P0C1U9); experiment: Inhibition of Staphylococcus aureus DNA topoisomerase 4 using supercoiled plasmid DNA as substrate; type: protein-complex assay
Topoisomerase IV, sequence (P0C1U9 whole entry): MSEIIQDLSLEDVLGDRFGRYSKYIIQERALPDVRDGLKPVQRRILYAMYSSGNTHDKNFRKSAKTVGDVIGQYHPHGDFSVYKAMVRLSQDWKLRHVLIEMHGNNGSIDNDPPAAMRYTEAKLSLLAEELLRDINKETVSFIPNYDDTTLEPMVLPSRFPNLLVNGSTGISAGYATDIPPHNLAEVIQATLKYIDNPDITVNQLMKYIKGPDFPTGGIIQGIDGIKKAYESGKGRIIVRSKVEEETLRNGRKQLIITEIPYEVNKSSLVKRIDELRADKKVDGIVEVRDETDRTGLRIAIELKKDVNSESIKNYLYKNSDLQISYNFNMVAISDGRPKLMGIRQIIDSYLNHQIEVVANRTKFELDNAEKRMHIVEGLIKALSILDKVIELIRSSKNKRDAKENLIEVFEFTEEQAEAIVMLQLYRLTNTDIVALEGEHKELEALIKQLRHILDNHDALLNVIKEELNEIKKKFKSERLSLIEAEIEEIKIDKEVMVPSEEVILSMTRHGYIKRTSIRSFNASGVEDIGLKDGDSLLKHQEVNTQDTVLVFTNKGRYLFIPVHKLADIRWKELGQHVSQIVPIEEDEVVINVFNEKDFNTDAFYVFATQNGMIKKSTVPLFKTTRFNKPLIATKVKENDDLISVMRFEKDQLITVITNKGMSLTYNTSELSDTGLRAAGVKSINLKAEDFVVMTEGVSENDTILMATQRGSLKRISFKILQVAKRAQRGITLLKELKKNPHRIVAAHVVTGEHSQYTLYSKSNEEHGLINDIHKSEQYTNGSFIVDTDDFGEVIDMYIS
Topoisomerase IV, sequence (P0C1S7 whole entry): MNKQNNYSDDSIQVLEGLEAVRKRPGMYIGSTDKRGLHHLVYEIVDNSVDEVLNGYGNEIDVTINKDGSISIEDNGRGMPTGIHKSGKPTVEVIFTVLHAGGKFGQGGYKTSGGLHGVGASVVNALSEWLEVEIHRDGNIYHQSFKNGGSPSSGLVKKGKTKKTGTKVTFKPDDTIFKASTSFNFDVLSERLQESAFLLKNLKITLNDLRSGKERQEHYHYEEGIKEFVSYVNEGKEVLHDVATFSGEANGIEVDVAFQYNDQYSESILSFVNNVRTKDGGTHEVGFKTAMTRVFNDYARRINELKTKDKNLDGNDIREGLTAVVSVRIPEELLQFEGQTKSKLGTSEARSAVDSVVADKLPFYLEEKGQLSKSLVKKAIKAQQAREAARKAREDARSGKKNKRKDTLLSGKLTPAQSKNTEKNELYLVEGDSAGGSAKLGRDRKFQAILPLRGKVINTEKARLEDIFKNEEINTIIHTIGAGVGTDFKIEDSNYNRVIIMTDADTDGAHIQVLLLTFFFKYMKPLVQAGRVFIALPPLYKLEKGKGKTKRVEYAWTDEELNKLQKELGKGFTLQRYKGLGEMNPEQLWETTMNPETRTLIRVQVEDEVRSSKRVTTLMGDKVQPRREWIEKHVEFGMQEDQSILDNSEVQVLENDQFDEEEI

[16] = target: DNA gyrase (Staphylococcus aureus, UniProt P0A0K8+P20831); experiment: Inhibition of Staphylococcus aureus DNA gyrase incubated for 30 mins in presence of relaxed plasmid DNA by supercoiling based gel electrophoresis analysis; type: protein-complex assay
DNA gyrase, sequence (P0A0K8 whole entry): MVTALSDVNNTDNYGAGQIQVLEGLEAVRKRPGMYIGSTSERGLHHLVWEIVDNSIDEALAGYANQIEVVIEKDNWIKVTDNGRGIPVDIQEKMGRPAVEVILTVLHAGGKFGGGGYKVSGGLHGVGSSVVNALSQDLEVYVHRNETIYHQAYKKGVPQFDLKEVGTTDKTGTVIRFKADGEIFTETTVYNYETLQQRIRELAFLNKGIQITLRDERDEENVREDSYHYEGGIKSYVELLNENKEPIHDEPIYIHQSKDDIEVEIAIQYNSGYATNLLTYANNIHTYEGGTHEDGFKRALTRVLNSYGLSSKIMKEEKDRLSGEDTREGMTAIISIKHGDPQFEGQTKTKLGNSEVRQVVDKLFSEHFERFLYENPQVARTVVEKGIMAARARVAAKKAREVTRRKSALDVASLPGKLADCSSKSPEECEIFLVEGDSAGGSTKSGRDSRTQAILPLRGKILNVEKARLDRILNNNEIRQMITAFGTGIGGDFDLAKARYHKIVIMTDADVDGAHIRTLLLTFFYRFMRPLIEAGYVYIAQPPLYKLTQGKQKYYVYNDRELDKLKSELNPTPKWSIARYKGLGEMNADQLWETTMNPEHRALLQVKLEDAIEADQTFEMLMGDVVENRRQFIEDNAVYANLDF
DNA gyrase, sequence (P20831 whole entry): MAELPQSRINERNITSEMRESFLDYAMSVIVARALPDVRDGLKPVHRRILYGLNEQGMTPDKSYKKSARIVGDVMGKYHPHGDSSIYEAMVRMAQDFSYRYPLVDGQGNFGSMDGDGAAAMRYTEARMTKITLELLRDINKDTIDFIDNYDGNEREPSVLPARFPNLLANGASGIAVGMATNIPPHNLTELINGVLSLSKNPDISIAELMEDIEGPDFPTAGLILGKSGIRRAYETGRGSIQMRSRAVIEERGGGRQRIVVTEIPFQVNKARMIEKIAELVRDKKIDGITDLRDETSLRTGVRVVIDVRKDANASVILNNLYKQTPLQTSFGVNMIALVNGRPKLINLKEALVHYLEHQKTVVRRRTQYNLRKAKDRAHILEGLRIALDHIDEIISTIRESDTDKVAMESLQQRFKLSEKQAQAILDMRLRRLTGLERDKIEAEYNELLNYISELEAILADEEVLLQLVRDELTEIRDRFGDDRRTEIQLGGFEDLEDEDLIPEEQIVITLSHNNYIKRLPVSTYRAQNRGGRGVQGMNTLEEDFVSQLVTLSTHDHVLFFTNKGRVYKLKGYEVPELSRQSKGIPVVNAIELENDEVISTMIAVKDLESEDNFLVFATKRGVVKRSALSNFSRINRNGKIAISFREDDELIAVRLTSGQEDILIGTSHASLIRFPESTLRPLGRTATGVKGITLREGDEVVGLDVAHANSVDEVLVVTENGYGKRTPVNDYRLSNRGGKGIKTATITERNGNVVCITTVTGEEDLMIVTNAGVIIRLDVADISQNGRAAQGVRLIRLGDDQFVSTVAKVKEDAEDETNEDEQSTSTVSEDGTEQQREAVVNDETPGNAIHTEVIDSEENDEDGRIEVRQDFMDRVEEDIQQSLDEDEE

[17] = target: Dihydrofolate reductase (Staphylococcus aureus, UniProt P0A017); experiment: Inhibition of Staphylococcus aureus DHFR preincubated for 5 mins followed by dihydrofolic acid addition and measured for 10 mins by absorbance based assay
Dihydrofolate reductase, sequence (P0A017 whole entry): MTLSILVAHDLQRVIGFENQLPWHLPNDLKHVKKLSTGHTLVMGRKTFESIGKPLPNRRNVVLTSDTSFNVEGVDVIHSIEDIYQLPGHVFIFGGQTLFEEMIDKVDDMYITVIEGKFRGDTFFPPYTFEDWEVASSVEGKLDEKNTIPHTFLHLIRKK

| Compound | MIC [1] [µg/mL] | MIC [2] [µg/mL] | MIC [3] [µg/mL] | MIC [4] [µg/mL] | MIC [5] [µg/mL] | MIC [6] [µg/mL] | MIC [7] [µg/mL] | MIC [8] [µg/mL] | MIC [9] [µg/mL] | MIC [10] [µg/mL] | MIC [11] [µg/mL] | MIC [12] [µg/mL] | MIC [13] [µg/mL] | MIC [14] [µg/mL] | pIC50 [15] | pIC50 [16] | pIC50 [17] |
| --- | --- | --- | --- | --- | --- | --- | --- | --- | --- | --- | --- | --- | --- | --- | --- | --- | --- |
| CC(=O)OC[C@H]1O[C@@H](NC(=S)Nc2nc(-c3ccc(Br)cc3)cs2)[C@H](OC(C)=O)[C@@H](OC(C)=O)[C@@H]1OC(C)=O | 12.5 (≈ 19.4 µM) | 3.12 (≈ 4.85 µM) | 25 (≈ 38.8 µM) | 50 (≈ 77.6 µM) | 100 (≈ 155 µM) | 0.78 (≈ 1.21 µM) | 50 (≈ 77.6 µM) | 50 (≈ 77.6 µM) | 0.78 (≈ 1.21 µM) | 3.12 (≈ 4.85 µM) | 1.56 (≈ 2.42 µM) | 6.25 (≈ 9.7 µM) | 25 (≈ 38.8 µM) | 6.25 (≈ 9.7 µM) | – | – | – |
| Clc1ccc(COC(Cn2ccnc2)c2ccc(Cl)cc2Cl)c(Cl)c1 (configuration not stated) [MICONAZOLE] | – | 1.56 (≈ 3.75 µM) | – | 1.56 (≈ 3.75 µM) | – | – | – | 3.12 (≈ 7.51 µM) | 3.12 (≈ 7.51 µM) | – | – | – | 3.12 (≈ 7.51 µM) | – | – | – | – |
| COc1ccc(-c2csc(NC(=S)N[C@@H]3O[C@H](COC(C)=O)[C@@H](OC(C)=O)[C@H](OC(C)=O)[C@H]3OC(C)=O)n2)cc1[N+](=O)[O-] | 0.78 (≈ 1.22 µM) | 1.56 (≈ 2.44 µM) | 50 (≈ 78 µM) | 100 (≈ 156 µM) | 0.78 (≈ 1.22 µM) | 50 (≈ 78 µM) | 6.25 (≈ 9.76 µM) | 12.5 (≈ 19.5 µM) | 25 (≈ 39 µM) | 50 (≈ 78 µM) | 200 (≈ 312 µM) | 0.78 (≈ 1.22 µM) | 200 (≈ 312 µM) | 200 (≈ 312 µM) | 4.17 | 5.90 | 6.89 |
| CN[C@H](CC(C)C)C(=O)N[C@H]1C(=O)N[C@@H](CC(N)=O)C(=O)N[C@H]2C(=O)N[C@H]3C(=O)N[C@H](C(=O)N[C@H](C(=O)O)c4cc(O)cc(O)c4-c4cc3ccc4O)[C@H](O)c3ccc(c(Cl)c3)Oc3cc2cc(c3O[C@@H]2O[C@H](CO)[C@@H](O)[C@H](O)[C@H]2O[C@H]2C[C@](C)(N)[C@H](O)[C@H](C)O2)Oc2ccc(cc2Cl)[C@H]1O [VANCOMYCIN] | 1.56 (≈ 1.08 µM) | – | 0.78 (≈ 0.538 µM) | – | – | – | 1.56 (≈ 1.08 µM) | – | – | 1.56 (≈ 1.08 µM) | – | – | – | 1.56 (≈ 1.08 µM) | – | – | – |
| O=C(O)c1cn(C2CC2)c2cc(N3CCNCC3)c(F)cc2c1=O [CIPROFLOXACIN] | 3.12 (≈ 9.43 µM) | – | 3.12 (≈ 9.43 µM) | – | 1.56 (≈ 4.71 µM) | 1.56 (≈ 4.71 µM) | – | – | – | 3.12 (≈ 9.43 µM) | – | 1.56 (≈ 4.71 µM) | – | – | – | – | – |
| CC(=O)OC[C@H]1O[C@@H](NC(=S)Nc2nc(-c3ccccc3)cs2)[C@H](OC(C)=O)[C@@H](OC(C)=O)[C@@H]1OC(C)=O | 200 (≈ 354 µM) | 50 (≈ 88.4 µM) | 0.78 (≈ 1.38 µM) | 0.78 (≈ 1.38 µM) | 6.25 (≈ 11 µM) | 400 (≈ 707 µM) | 25 (≈ 44.2 µM) | 3.12 (≈ 5.52 µM) | 6.25 (≈ 11 µM) | 25 (≈ 44.2 µM) | 100 (≈ 177 µM) | 25 (≈ 44.2 µM) | 1.56 (≈ 2.76 µM) | 50 (≈ 88.4 µM) | – | – | – |
| CC(=O)OC[C@H]1O[C@@H](NC(=S)Nc2nc(-c3ccc(C)cc3)cs2)[C@H](OC(C)=O)[C@@H](OC(C)=O)[C@@H]1OC(C)=O | 25 (≈ 43.1 µM) | 12.5 (≈ 21.6 µM) | 400 (≈ 690 µM) | 12.5 (≈ 21.6 µM) | 50 (≈ 86.3 µM) | 25 (≈ 43.1 µM) | 12.5 (≈ 21.6 µM) | 400 (≈ 690 µM) | 200 (≈ 345 µM) | 100 (≈ 173 µM) | 6.25 (≈ 10.8 µM) | 200 (≈ 345 µM) | 0.78 (≈ 1.35 µM) | 25 (≈ 43.1 µM) | – | – | – |
| CC(=O)OC[C@H]1O[C@@H](NC(=S)Nc2nc(-c3ccc(Cl)cc3)cs2)[C@H](OC(C)=O)[C@@H](OC(C)=O)[C@@H]1OC(C)=O | 3.12 (≈ 5.21 µM) | 25 (≈ 41.7 µM) | 3.12 (≈ 5.21 µM) | 25 (≈ 41.7 µM) | 200 (≈ 333 µM) | 12.5 (≈ 20.8 µM) | 400 (≈ 667 µM) | 25 (≈ 41.7 µM) | 3.12 (≈ 5.21 µM) | 12.5 (≈ 20.8 µM) | 50 (≈ 83.3 µM) | 12.5 (≈ 20.8 µM) | 3.12 (≈ 5.21 µM) | 12.5 (≈ 20.8 µM) | 4.16 | 5.55 | 6.64 |
| COc1ccc(-c2csc(NC(=S)N[C@@H]3O[C@H](COC(C)=O)[C@@H](OC(C)=O)[C@H](OC(C)=O)[C@H]3OC(C)=O)n2)cc1 | 1.56 (≈ 2.62 µM) | 6.25 (≈ 10.5 µM) | 100 (≈ 168 µM) | 6.25 (≈ 10.5 µM) | 12.5 (≈ 21 µM) | 6.25 (≈ 10.5 µM) | 3.12 (≈ 5.25 µM) | 0.78 (≈ 1.31 µM) | 12.5 (≈ 21 µM) | 400 (≈ 672 µM) | 3.12 (≈ 5.25 µM) | 1.56 (≈ 2.62 µM) | 12.5 (≈ 21 µM) | 3.12 (≈ 5.25 µM) | 4.10 | 5.86 | 6.77 |
| CC(=O)OC[C@H]1O[C@@H](NC(=S)Nc2nc(-c3cccc([N+](=O)[O-])c3)cs2)[C@H](OC(C)=O)[C@@H](OC(C)=O)[C@@H]1OC(C)=O | 6.25 (≈ 10.2 µM) | 0.78 (≈ 1.28 µM) | 12.5 (≈ 20.5 µM) | 3.12 (≈ 5.12 µM) | 3.12 (≈ 5.12 µM) | 3.12 (≈ 5.12 µM) | 0.78 (≈ 1.28 µM) | 100 (≈ 164 µM) | 50 (≈ 81.9 µM) | 6.25 (≈ 10.2 µM) | 0.78 (≈ 1.28 µM) | 3.12 (≈ 5.12 µM) | 6.25 (≈ 10.2 µM) | 0.78 (≈ 1.28 µM) | – | – | – |
| CCc1ccc(-c2csc(NC(=S)N[C@@H]3O[C@H](COC(C)=O)[C@@H](OC(C)=O)[C@H](OC(C)=O)[C@H]3OC(C)=O)n2)cc1 | 400 (≈ 674 µM) | 200 (≈ 337 µM) | 6.25 (≈ 10.5 µM) | 200 (≈ 337 µM) | 25 (≈ 42.1 µM) | 100 (≈ 168 µM) | 100 (≈ 168 µM) | 6.25 (≈ 10.5 µM) | 400 (≈ 674 µM) | 0.78 (≈ 1.31 µM) | 12.5 (≈ 21.1 µM) | 50 (≈ 84.2 µM) | 400 (≈ 674 µM) | 400 (≈ 674 µM) | – | – | – |
| OC(Cn1cncn1)(Cn1cncn1)c1ccc(F)cc1F [FLUCONAZOLE] | – | 0.78 (≈ 2.55 µM) | – | 1.56 (≈ 5.09 µM) | – | – | – | 0.78 (≈ 2.55 µM) | 0.78 (≈ 2.55 µM) | – | – | – | 0.78 (≈ 2.55 µM) | – | – | – | – |
